Results from different studies.
CDK2 with cyclin A2: Cyclin-dependent kinase 2, with cyclin A2 (CDK2, Homo sapiens, UniProt P24941)
Oprd1: Delta-type opioid receptor (Oprd1, Rattus norvegicus, UniProt P33533)
ST14: Suppressor of tumorigenicity 14 protein (ST14, Homo sapiens, UniProt Q9Y5Y6)

SMILES | target | test | conditions | quantity | value
CC(=O)Nc1c(N)nc(SCC(=O)N/N=C/c2ccc([N+](=O)[O-])cc2)[nH]c1=O | CDK2 with cyclin A2 | enzyme activity, inhibitor | 20 nM | inhibition | 21.3%
C=CC(=O)N1CCC(COCC(=O)N2CCN(c3nc(-c4cnc(N)nc4C(F)F)nc(N4CCOC[C@@H]4C)n3)CC2)CC1 | ALK tyrosine kinase receptor (ALK, Homo sapiens, UniProt Q9UM73) | binding, competition with immobilised ligand | 1 µM | remaining binding | 72%
CNC(=O)c1cc(Oc2ccc(NC(=O)Nc3ccc(Cl)c(C(F)(F)F)c3)cc2)ccn1 | CDK2 with cyclin A2 | enzyme activity, inhibitor | 1 nM | inhibition | 19.6%
Cc1cc([C@@H](C)Nc2ccccc2C(=O)O)c2nc(N3CCC(F)(F)CC3)c(C#N)c(=O)n2c1 | Tyrosine-protein kinase ZAP-70 (ZAP70, Homo sapiens, UniProt P43403) | binding, competition with immobilised ligand | 1 µM | remaining binding | 100%
C[C@H]1C(=O)/C(=C/c2ccccc2)[C@H]2C[C@@H]1N(Cc1ccccc1)C[C@@]2(C)O | Oprd1 | ligand displacement, radioligand | 1 µM | inhibition | 16%
N=C(N)NCCC[C@H](NC(=O)[C@H](Cc1ccc2ccccc2c1)NC(=O)[C@H](Cc1cscn1)NC(=O)CCc1ccccc1)C(=O)c1nc2ccccc2s1 | ST14 | enzyme activity, inhibitor | 0.1 µM | remaining activity | 8%
CC(=O)Nc1c(N)nc(SCC(=O)NN)[nH]c1=O | CDK2 with cyclin A2 | enzyme activity, inhibitor | 20 nM | inhibition | 30.9%
CC(C)C[C@@H](C(=O)N[C@@H](CCCNC(=N)N)C(=O)c1nc2ccccc2s1)N(C)C(=O)[C@H](Cc1cscn1)NC(=O)CCc1ccccc1 | ST14 | enzyme activity, inhibitor | 0.1 µM | remaining activity | 50%
CNc1ncc2c(/C=C/C(=O)N3CCC(OC)CC3)nn(Cc3cccc(C(F)(F)F)c3)c2n1 | Mitogen-activated protein kinase kinase kinase 14 (MAP3K14, Homo sapiens, UniProt Q99558) | enzyme activity, inhibitor, radiometric | 1 µM | remaining activity | 105%
CC(C)[C@@H](CC(=O)N[C@@H](CCCNC(=N)N)C(=O)c1nc2ccccc2s1)NC(=O)[C@H](Cc1cscn1)NC(=O)CCc1ccccc1 | ST14 | enzyme activity, inhibitor | 0.1 µM | remaining activity | 81%
COc1cc(-c2cncc3c2CN(C)Cc2cc(N4CCNCC4)ccc2-3)cc(OC)c1OC | Tyrosine-protein kinase Fyn (FYN, Homo sapiens, UniProt P06241) | enzyme activity, inhibitor | 1 µM | remaining activity | 94%
N=C(N)NCCC[C@H](NC(=O)[C@@H](NC(=O)[C@H](Cc1cscn1)NC(=O)CCc1ccccc1)c1ccccc1)C(=O)c1nc2ccccc2s1 | ST14 | enzyme activity, inhibitor | 0.1 µM | remaining activity | 33%
CC(=O)c1c(C)c2cnc(Nc3ccc(N4CCNCC4)cn3)nc2n(C2CCCC2)c1=O | Cyclin-dependent kinase 2 (CDK2, Homo sapiens, UniProt P24941) | enzyme activity, inhibitor, ADP detection | 1 µM | activity vs control | 79%
COc1ccc2[nH]c3c(c2c1)[C@H]1C[C@@H]([C@H]3C)N(Cc2ccccc2)C[C@]1(C)O | Oprd1 | ligand displacement, radioligand | 1 µM | inhibition | 13%
N=C(N)NCCC[C@H](NC(=O)[C@@H]1CCCN1C(=O)[C@H](Cc1cscn1)NC(=O)CCc1ccccc1)C(=O)c1nc2ccccc2s1 | ST14 | enzyme activity, inhibitor | 0.1 µM | remaining activity | 61%
